Measured values taken from ChEMBL document CHEMBL4261600 (Eur J Med Chem, 2018).

What was measured:
[1] = target: Atypical kinase COQ8B, mitochondrial (Homo sapiens) (UniProt Q96D53); assay: Binding affinity to wild-type human full length ADCK4 (M1 to S544 residues) expressed in bacterial expression system assessed as remaining unbound target protein level at 1000 nM by Kinomescan method relative to control
In short: (§1)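 Single-point competition binding screen across a panel of 468 kinases and mutants, with the inhibitor at 1 μM. Binding is read out as percent of a DMSO control, and targets below 1 percent control were classed as strong binders.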

[2] = target: Mitogen-activated protein kinase kinase kinase 2 (Homo sapiens) (UniProt Q9Y2U5); assay: Binding affinity to wild-type human partial length MAP3K2 (S315 to H619 residues) expressed in mammalian expression system assessed as remaining unbound target protein level at 1000 nM by Kinomescan method relative to control
In short: (§2)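 KINOMEscan binding panel of 468 kinases/mutants. Inhibitor was tested at a single concentration of 1 μM. Binding is reported as percent of control, defined relative to a DMSO control.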

[3] = target: Ephrin type-A receptor 2 (Homo sapiens) (UniProt P29317); assay: Binding affinity to wild-type human partial length EPHA2 (T593 to V891 residues) expressed in bacterial expression system assessed as remaining unbound target protein level at 1000 nM by Kinomescan method relative to control
[4] = target: Hepatocyte growth factor receptor (Homo sapiens) (UniProt P08581); assay: Binding affinity to wild-type human partial length MET (D1010 to S1367 residues) expressed in bacterial expression system assessed as remaining unbound target protein level at 1000 nM by Kinomescan method relative to control
[5] = target: Dual specificity mitogen-activated protein kinase kinase 6 (Homo sapiens) (UniProt P52564); assay: Binding affinity to wild-type human partial length MEK6 (K36 to D334 residues) expressed in bacterial expression system assessed as remaining unbound target protein level at 1000 nM by Kinomescan method relative to control; in short: as §2
[6] = target: Cyclin-dependent kinase 7 (Homo sapiens) (UniProt P50613); assay: Binding affinity to wild-type human full length CDK7 (M1 to L344 residues) expressed in mammalian expression system assessed as remaining unbound target protein level at 1000 nM by Kinomescan method relative to control
In short: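 KINOMEscan competitive binding profile at 1 μM inhibitor. Remaining target binding reported as percent of DMSO control.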

CDK3/Cyclin E = CDK3/Cyclin E (Homo sapiens, UniProt Q00526); assay: Inhibition of recombinant GST-tagged human CDK3/cyclin E1; assay type: protein-complex assay
[7] = Clearance in mouse at 3 mg/kg, iv by LC-MS/MS analysis; assay type: ADME, organism-based; conditions: in vivo
[8] = target: Phosphorylase b kinase gamma catalytic chain, skeletal muscle/heart isoform (Homo sapiens) (UniProt Q16816); assay: Binding affinity to wild-type human full length PHKG1 (M1 to Y387 residues) expressed in bacterial expression system assessed as remaining unbound target protein level at 1000 nM by Kinomescan method relative to control
In short: (§3)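 KINOMEscan competition binding profile across a panel of 468 kinases and mutants, with the inhibitor tested at a single concentration of 1 μM. Binding is reported as percent of control, meaning signal relative to a DMSO control.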

[9] = target: MAP kinase-interacting serine/threonine-protein kinase 1 (Homo sapiens) (UniProt Q9BUB5); assay: Binding affinity to wild-type human full length MKNK1 (M1 to L424 residues) expressed in mammalian expression system assessed as remaining unbound target protein level at 1000 nM by Kinomescan method relative to control; in short: as §1
[10] = target: Muscle, skeletal receptor tyrosine-protein kinase (Homo sapiens) (UniProt O15146); assay: Binding affinity to wild-type human partial length MUSK (M553 to V869 residues) expressed in bacterial expression system assessed as remaining unbound target protein level at 1000 nM by Kinomescan method relative to control
[11] = test system: eIF-2-alpha kinase GCN2 (Homo sapiens), Q9P2K8 [S808G]; assay: Binding affinity to wild-type human partial length GCN2 kinase domain 2 (R585 to T1018 residues) S808G mutant expressed in bacterial expression system assessed as remaining unbound target protein level at 1000 nM by Kinomescan method relative to control
[12] = Cmax in beagle dog at 2 mg/kg, iv by LC-MS/MS analysis; assay type: ADME, organism-based, Canis lupus familiaris; design: dose 2 mg/kg, route intravenous; conditions: in vivo
[13] = AUC (0 to infinity) in mouse at 3 mg/kg, iv by LC-MS/MS analysis; assay type: ADME, organism-based; design: dose 3 mg/kg, route intravenous, time infinity; conditions: in vivo
In short: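 Non-compartmental PK. Male SD rats 190-210 g, mice and beagle dogs acclimatized one week, fasted 12 h with water, split into iv and po groups (mice 48, rats 6, dogs 6). iv 3/3/2 mg/kg (mice/rats/dogs); po 10/20/10 mg/kg; vehicle DMSO in 5% glucose water. Blood at 2 or 5 to 720 min; plasma protein-precipitated with methanol, caffeine internal standard, LC-MS/MS.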

[14] = target: Cyclin-dependent kinase 13 (Homo sapiens) (UniProt Q14004); assay: Binding affinity to wild-type human partial length CDC2L5 (H675 to S1054 residues) expressed in mammalian expression system assessed as remaining unbound target protein level at 1000 nM by Kinomescan method relative to control; in short: as §3
[15] = target: Homeodomain-interacting protein kinase 4 (Homo sapiens) (UniProt Q8NE63); assay: Binding affinity to wild-type human partial length HIPK4 (M1 to V384 residues) expressed in bacterial expression system assessed as remaining unbound target protein level at 1000 nM by Kinomescan method relative to control; in short: as §2
[16] = target: Epidermal growth factor receptor (Homo sapiens) (UniProt P00533); assay: Binding affinity to human partial length EGFR L747-T751del/Sins mutant expressed in bacterial expression system assessed as remaining unbound target protein level at 1000 nM by Kinomescan method relative to control
In short: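 KINOMEscan competition-binding profiling across the panel of 468 kinases and mutants, with inhibitor tested at 1 μM. Binding is expressed as percent of control, with DMSO as the reference control.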

[17] = target: 3-phosphoinositide-dependent protein kinase 1 (Homo sapiens) (UniProt O15530); assay: Binding affinity to wild-type human full length PDPK1 (M1 to Q556 residues) expressed in bacterial expression system assessed as remaining unbound target protein level at 1000 nM by Kinomescan method relative to control
In short: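 Profiled in a KINOMEscan binding panel with the inhibitor at a single concentration of 1 μM. Binding to each kinase was read out as percent of control, relative to a DMSO control. Strong binders were defined as those with a percent control value below 1.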

HL-60 = assay: Induction of apoptosis in human HL60 cells assessed as decrease in MCL-1 level after 2 hrs by immunoblotting analysis; assay type: functional, cell-based
[18] = target: Serine/threonine-protein kinase PAK 1 (Homo sapiens) (UniProt Q13153); assay: Binding affinity to wild-type human partial length PAK1 (S149 to H545 residues) expressed in bacterial expression system assessed as remaining unbound target protein level at 1000 nM by Kinomescan method relative to control
[19] = target: Mitogen-activated protein kinase kinase kinase 15 (Homo sapiens) (UniProt Q6ZN16); assay: Binding affinity to wild-type human partial length MAP3K15 (T625 to L932 residues) expressed in mammalian expression system assessed as remaining unbound target protein level at 1000 nM by Kinomescan method relative to control

Chain of Hepatocyte growth factor receptor (Homo sapiens) (P08581 whole entry, the tested form may be a part): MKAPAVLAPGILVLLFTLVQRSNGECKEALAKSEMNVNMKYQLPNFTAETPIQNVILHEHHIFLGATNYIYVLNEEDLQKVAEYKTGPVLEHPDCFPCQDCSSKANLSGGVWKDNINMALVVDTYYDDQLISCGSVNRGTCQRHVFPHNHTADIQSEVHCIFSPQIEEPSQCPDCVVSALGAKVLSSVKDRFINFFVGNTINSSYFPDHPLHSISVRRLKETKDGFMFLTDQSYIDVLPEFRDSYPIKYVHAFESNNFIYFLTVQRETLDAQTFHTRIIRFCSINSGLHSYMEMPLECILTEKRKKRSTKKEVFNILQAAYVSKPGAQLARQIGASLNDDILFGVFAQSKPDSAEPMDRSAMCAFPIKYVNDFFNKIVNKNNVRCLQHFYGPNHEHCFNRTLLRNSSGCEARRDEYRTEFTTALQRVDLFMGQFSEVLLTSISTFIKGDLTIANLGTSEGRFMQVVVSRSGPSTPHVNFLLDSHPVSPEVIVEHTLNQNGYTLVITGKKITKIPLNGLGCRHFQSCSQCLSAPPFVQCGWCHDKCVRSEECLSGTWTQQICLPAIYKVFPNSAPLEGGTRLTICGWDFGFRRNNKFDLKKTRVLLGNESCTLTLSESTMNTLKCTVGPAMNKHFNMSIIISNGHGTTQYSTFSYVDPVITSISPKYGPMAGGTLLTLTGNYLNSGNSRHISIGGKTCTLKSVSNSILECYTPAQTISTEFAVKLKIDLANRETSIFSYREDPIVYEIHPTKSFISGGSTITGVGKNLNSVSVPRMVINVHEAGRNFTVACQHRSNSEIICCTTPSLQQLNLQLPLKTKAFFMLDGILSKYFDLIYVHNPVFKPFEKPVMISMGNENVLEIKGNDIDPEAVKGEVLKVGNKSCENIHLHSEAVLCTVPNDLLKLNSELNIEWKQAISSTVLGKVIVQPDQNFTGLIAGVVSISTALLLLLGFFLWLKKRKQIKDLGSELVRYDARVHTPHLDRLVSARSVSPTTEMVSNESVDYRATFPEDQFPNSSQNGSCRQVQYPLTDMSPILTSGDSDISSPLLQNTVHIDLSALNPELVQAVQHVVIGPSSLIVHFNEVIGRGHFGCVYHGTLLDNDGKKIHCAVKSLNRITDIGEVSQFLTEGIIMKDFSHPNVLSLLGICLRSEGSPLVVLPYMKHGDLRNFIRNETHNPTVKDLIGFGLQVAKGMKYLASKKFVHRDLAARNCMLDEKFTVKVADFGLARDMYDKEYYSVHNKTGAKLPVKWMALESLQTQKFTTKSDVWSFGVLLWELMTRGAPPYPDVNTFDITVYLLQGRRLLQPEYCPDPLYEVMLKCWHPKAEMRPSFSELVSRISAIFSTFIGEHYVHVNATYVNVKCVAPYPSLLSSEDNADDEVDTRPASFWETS
Chain of Homeodomain-interacting protein kinase 4 (Homo sapiens) (Q8NE63 whole entry, the tested form may be a part): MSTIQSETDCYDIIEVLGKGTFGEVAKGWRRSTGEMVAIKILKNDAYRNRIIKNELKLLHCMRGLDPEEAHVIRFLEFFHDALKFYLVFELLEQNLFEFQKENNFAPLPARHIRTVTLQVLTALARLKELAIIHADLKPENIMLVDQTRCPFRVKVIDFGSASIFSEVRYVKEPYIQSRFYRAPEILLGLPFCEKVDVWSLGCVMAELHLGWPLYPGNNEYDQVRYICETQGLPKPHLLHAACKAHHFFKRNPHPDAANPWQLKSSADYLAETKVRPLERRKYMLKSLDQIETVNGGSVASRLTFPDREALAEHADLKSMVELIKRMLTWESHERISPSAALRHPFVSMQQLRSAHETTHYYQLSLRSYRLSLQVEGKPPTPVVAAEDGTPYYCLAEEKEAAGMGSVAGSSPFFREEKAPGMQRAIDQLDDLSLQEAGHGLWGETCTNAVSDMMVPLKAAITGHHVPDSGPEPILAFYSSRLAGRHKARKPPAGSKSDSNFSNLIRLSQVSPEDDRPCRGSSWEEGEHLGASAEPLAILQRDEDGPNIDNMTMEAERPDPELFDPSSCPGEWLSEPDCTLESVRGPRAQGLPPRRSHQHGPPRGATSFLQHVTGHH
Chain of Mitogen-activated protein kinase kinase kinase 2 (Homo sapiens) (Q9Y2U5 whole entry, the tested form may be a part): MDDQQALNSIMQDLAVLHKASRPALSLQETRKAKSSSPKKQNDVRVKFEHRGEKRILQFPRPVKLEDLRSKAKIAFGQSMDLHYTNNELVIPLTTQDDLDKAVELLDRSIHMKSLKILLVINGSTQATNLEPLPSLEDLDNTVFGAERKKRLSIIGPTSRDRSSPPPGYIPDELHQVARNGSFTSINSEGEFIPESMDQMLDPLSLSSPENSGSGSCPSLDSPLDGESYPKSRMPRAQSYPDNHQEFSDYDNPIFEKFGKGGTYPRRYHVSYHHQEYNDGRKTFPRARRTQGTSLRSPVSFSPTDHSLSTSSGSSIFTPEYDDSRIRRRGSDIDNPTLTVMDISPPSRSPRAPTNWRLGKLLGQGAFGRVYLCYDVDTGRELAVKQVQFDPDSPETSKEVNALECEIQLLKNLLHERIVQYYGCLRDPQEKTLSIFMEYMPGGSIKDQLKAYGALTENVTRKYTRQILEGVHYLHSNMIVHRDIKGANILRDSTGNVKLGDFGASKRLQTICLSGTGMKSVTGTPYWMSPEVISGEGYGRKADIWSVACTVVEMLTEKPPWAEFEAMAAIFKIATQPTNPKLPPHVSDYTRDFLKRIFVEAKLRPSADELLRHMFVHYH
Chain of Cyclin-dependent kinase 7 (Homo sapiens) (P50613 whole entry, the tested form may be a part): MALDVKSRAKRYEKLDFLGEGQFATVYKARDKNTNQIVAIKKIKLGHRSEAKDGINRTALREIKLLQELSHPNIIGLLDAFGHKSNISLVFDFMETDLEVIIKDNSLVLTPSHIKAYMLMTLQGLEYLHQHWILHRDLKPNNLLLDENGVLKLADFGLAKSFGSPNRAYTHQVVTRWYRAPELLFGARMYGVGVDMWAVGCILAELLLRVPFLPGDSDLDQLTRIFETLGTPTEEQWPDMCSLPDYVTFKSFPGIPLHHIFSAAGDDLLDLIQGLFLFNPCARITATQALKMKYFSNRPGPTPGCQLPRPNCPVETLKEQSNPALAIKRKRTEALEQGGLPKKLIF
Chain of Ephrin type-A receptor 2 (Homo sapiens) (P29317 whole entry, the tested form may be a part): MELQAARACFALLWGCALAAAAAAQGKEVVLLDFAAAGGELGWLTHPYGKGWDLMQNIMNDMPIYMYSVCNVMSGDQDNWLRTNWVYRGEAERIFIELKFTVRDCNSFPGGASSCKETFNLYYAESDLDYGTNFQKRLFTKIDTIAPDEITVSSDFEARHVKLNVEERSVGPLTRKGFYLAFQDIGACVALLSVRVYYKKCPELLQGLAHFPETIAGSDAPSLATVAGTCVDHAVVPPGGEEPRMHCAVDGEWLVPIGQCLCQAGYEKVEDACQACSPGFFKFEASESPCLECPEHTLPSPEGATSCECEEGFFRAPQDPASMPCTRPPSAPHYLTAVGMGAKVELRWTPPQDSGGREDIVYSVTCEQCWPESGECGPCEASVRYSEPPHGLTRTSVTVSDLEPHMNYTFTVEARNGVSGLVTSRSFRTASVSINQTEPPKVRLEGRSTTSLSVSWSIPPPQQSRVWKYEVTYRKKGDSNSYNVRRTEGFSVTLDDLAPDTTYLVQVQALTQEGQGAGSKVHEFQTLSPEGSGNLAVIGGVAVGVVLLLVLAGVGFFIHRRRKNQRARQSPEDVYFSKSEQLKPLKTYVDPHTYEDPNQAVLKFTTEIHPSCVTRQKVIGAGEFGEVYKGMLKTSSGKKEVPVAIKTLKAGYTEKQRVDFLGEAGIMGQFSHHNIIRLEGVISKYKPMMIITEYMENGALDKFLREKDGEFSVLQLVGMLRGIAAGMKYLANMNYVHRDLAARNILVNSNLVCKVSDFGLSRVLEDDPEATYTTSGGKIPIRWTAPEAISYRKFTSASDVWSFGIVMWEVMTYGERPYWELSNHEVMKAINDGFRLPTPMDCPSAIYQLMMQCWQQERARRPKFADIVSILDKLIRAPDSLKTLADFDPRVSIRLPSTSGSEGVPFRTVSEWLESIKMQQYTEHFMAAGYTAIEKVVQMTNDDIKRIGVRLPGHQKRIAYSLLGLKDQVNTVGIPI
Chain of Serine/threonine-protein kinase PAK 1 (Homo sapiens) (Q13153 whole entry, the tested form may be a part): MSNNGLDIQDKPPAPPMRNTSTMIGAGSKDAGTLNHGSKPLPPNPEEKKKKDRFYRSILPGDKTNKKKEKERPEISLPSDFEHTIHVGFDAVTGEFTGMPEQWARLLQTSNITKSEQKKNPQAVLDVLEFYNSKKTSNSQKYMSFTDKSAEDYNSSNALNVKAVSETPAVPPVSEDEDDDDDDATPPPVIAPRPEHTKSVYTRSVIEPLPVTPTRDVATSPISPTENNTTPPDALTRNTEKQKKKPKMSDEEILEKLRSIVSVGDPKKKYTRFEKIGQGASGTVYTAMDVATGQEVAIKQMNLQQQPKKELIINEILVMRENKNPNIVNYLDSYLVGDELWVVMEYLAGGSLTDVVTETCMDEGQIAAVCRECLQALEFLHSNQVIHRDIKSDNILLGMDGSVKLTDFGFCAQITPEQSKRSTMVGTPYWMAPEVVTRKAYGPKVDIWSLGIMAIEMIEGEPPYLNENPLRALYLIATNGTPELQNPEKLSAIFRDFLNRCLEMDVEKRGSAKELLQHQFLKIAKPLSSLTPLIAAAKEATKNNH
Chain of Atypical kinase COQ8B, mitochondrial (Homo sapiens) (Q96D53 whole entry, the tested form may be a part): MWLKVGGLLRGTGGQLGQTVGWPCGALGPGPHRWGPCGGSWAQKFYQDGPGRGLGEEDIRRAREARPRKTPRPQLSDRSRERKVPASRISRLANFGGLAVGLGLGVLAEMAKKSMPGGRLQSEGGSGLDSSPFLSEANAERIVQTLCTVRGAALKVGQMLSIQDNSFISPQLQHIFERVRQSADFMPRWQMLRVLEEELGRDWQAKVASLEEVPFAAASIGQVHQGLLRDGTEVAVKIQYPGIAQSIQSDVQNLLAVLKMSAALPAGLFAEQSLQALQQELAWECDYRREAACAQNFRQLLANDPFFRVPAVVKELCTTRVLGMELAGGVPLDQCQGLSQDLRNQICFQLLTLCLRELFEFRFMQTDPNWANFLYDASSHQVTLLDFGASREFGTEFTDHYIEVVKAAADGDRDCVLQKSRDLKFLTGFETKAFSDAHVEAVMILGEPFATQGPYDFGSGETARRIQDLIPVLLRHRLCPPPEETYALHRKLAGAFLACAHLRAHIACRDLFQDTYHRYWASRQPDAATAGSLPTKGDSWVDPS

Question: Which Activity [1] does the source give for `COCCN[C@H]1CC[C@H](Nc2cc(-c3csc(NCC4(C#N)CCOCC4)n3)c(Cl)cn2)CC1` here?
Answer: 65%

Question: And the Activity [2]?
Answer: 74%

Question: And the Activity [3]?
Answer: 84%

Question: And the Activity [4]?
Answer: 73%

Question: And the Activity [5]?
Answer: 68%

Question: And the Activity [6]?
Answer: 1.8%

Question: And the IC50 (CDK3/Cyclin E)?
Answer: > 10 µM

Question: And the clearance [7]?
Answer: 123 mL/min/kg

Question: What about the Activity [8] of the same compound?
Answer: 69%

Question: And the Activity [9]?
Answer: 100%

Question: And the Activity [10]?
Answer: 100%

Question: And the Activity [11]?
Answer: 78%

Question: And the Cmax [12]?
Answer: 414 ng/mL

Question: And the AUC(0-inf) [13]?
Answer: 408 ng·h/mL

Question: And the Activity [14]?
Answer: 13%

Question: And the Activity [15]?
Answer: 9.9%

Question: What about the Activity [16] of the same compound?
Answer: 90%

Question: And the Activity [17]?
Answer: 92%

Question: And the Activity (HL-60)?
Answer: Dose-dependent effect

Question: And the Activity [18]?
Answer: 100%

Question: What about the Activity [19] of the same compound?
Answer: 84%
